The text below walks through data of ChEMBL document CHEMBL1142242, “Indanylacetic acid derivatives carrying 4-thiazolyl-phenoxy tail groups, a new class of potent PPAR alpha/gamma/delta pan agonists: synthesis, structure-activity relationship, and in vivo efficacy” (J Med Chem, 2007).

The target of experiment [1] is T1, Peroxisome proliferator-activated receptor alpha (Homo sapiens, UniProt Q07869).
T1 sequence (Q07869 whole entry): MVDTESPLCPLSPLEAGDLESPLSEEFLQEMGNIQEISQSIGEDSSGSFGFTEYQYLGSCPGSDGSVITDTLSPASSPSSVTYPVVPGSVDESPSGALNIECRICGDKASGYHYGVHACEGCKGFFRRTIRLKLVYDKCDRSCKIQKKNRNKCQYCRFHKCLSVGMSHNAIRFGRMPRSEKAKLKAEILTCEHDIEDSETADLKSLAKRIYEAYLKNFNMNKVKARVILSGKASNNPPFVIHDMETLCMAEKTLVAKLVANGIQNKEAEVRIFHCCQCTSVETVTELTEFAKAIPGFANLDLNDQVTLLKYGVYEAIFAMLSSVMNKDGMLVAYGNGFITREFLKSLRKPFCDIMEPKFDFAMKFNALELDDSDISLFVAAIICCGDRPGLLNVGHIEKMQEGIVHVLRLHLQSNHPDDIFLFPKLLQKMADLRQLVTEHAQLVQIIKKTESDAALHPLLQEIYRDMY
Nature of the experiment: Agonist activity at human PPAR alpha by FRET assay. In kind it is functional. The procedure, abridged: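 Human PPARα ligand binding domain (GST-tagged) association with biotin-labeled co-activator CBP; Eu-labeled anti-GST antibody and streptavidin-APC; incubated 2 h at rt in buffer with or without compound; fluorescence read at 615 or 655 nm emission, 340 nm excitation.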

The target in experiment [2] is T2, Peroxisome proliferator-activated receptor delta (Homo sapiens, UniProt Q03181).
T2 sequence (Q03181 whole entry): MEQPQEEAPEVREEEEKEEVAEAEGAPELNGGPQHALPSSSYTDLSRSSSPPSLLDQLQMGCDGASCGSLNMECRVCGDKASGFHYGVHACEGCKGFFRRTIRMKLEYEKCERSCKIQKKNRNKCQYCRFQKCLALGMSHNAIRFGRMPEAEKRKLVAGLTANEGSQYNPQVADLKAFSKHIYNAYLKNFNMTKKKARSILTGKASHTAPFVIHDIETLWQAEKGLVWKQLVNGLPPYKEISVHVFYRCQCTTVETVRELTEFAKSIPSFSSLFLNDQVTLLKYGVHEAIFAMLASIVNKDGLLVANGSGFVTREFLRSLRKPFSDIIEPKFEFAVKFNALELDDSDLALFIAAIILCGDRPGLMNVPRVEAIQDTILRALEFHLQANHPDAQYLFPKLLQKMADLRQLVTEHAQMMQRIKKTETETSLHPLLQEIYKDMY
Nature of the experiment: Agonist activity at human PPAR delta by FRET assay. The format is functional.

Experiment [3] concerns the target T3, Peroxisome proliferator-activated receptor gamma (Mus musculus, UniProt P37238).
T3 sequence (P37238 whole entry): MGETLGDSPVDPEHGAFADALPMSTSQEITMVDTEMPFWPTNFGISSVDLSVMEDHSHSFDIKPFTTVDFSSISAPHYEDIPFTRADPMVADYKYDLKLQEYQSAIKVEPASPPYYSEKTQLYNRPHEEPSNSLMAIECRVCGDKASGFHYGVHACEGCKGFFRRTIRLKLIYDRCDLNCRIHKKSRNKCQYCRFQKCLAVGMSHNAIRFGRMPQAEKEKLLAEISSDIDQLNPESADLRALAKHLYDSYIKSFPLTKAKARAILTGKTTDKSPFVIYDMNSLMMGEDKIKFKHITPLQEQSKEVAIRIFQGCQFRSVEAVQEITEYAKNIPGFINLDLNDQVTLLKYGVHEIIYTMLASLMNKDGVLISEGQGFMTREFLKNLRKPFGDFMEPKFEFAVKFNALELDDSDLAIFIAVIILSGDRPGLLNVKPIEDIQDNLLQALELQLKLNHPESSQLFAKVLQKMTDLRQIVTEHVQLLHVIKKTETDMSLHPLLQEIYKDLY
Nature of the experiment: Agonist activity at PPAR gamma in mouse 3T3L1 cells assessed as increase in insulin receptor by IRBA. The format is functional, cell-based, 3T3-L1.

In general, EC50 refers to the concentration that produces a half-maximal response. As for `CCOc1ccc(OCCCOc2ccc3c(c2)CC[C@H]3CC(=O)O)cc1`, the EC50 was over 10000 nM in experiment [1], 6.6 nM in experiment [2] and 940 nM in experiment [3].
Consider `CCCc1cc(-c2nc3c(s2)CCC3)ccc1OCCCOc1ccc2c(c1)CC[C@H]2CC(=O)O`, for which the concentration for a half-maximal effect (EC50) in experiment [1] was determined as 328 nM; in experiment [2], 3.5 nM; in experiment [3] it was 94 nM.
On the same counts, the results for `COc1ccc(OCCCOc2ccc3c(c2)CC[C@H]3CC(=O)O)cc1` are over 10000 nM, 6.7 nM and 3000 nM.
On the same counts, the results for `CCCc1cc(-c2nc(C(C)(C)C)cs2)ccc1OCCCOc1ccc2c(c1)CC[C@H]2CC(=O)O` are 87 nM, 11 nM and 18 nM.
On the same counts, the results for `CCCc1cc(-c2nccs2)ccc1OCCCOc1ccc2c(c1)CC[C@H]2CC(=O)O` are 111 nM, 1.6 nM and 48 nM.
